# Screening data: PubChem BioAssay, Sanford-Burnham Center for Chemical Genomics
# Rows were chosen to be rich in hits. Some 1.5% of all compounds tested hit in one or more screens of this group.
# APJ antag = antagonists of human apelin receptor APJ, primary screen, CHO-K1 cells, beta-arrestin complementation, luminescence; inhibition, % at 20 µM; hit rate 0.32% among 330,000; AID 2521, 2010; P35414;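 active means inhibition above about 40% at 20 µM, limit read from the data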;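 further: cells challenged with 10 nM apelin-13 agonist together with compound; plate controls were apelin-13 plus DMSO wells for no effect and DMSO wells lacking apelin-13 for full effect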
# CCR6 antagonist = CCR6 receptor antagonists, primary screen, cell-based, CHO-K1, luminescence, beta-arrestin, uHTS; C-C chemokine receptor type 6 (Homo sapiens), P51684; hit rate 0.49% among 340,000; AID 493098, 2011; inhibition, % at 20 µM; CHO-K1 CCR6 PathHunter beta-arrestin, CCL20-stimulated;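 active means compounds whose inhibition of the agonist-driven luminescence signal at 20 µM reaches about 50%, limit read from the data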;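 further: cells stimulated with CCL20 at 14 nM final; plate controls were DMSO with CCL20 for no effect and DMSO without agonist for full effect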
# CXCR6 inh = CXCR6 receptor inhibitors, primary screen, cell-based, beta-arrestin, luminescence, CHO-K1 PathHunter, 1536-well; C-X-C chemokine receptor type 6 (Homo sapiens), O00574; inhibition, % at 20 µM; hit rate 0.36% among 360,000; in the data active means inhibition above about 34%, passing the limit was not always enough;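 further: antagonist mode with CXCL16 agonist at 10 nM final; 0% = 10 nM CXCL16 with DMSO and 100% = unstimulated wells without agonist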
# EBI2 block = EBI2 receptor antagonists, beta-arrestin recruitment, primary screen, cell-based, luminescence, 7a,25-OHC stimulation, uHTS. G-protein coupled receptor 183 (Homo sapiens), P32249. inhibition, % at 5 µM. hit rate 0.81% among 360,000. 7a,25-OHC stimulated; in the data active means inhibition above about 38%;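 further: enzyme fragment complementation signal reports receptor beta-arrestin coupling in cells; 0% = agonist plus DMSO wells and 100% = wells without agonist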
# Target sequence (P32249 whole entry, looked up, the tested form may be a part): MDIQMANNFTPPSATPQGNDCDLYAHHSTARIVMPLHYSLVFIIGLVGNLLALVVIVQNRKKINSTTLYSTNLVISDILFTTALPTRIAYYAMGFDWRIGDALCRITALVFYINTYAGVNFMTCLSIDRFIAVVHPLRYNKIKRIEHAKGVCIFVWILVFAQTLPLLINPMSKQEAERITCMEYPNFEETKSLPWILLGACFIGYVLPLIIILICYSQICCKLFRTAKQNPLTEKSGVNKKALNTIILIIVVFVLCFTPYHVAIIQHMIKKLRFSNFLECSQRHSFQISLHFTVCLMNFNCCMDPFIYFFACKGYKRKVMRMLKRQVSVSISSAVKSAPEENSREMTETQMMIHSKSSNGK
# APJ ag = agonists of human apelin receptor APJ, primary screen, CHO-K1 cells, PathHunter beta-arrestin, luminescence | activation, % at 20 µM | 0% DMSO wells, 100% apelin | AID 2520, 2010 | hit rate 0.11% among 330,000;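 active means activation more than six SD over the plate average, tested at 20 µM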;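 further: 0% = DMSO alone and 100% = apelin-13 at 10 nM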
#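 Assay system: CHO-K1 APJ beta-arrestin complementation cell line / Compound: single test compound dose, 20 µM final, 1% DMSO / Times: overnight seeding, 90 min compound at 25 °C, 1 h detection / Technique: beta-gal luminescence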
# APJ ag conf = agonists of human apelin receptor APJ, confirmation, cell-based, single concentration, CHO-K1, beta-arrestin, luminescence | activation, % at 20 µM | hit rate 10% among 310 | CHO-K1 APJ PathHunter beta-arrestin | shares compounds with APJ ag;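 active means activation above 40%, taking the highest of four retests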;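 further: plate controls were DMSO wells for no effect and apelin-13 at 10 nM for full effect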
# Starred values were filed as active, the others as inactive; nt = not tested or not shown.
SMILES,APJ antag,CCR6 antagonist,CXCR6 inh,EBI2 block,APJ ag,others
CSc1ncc(/C=C2/C(=O)NC(=O)N(c3ccc(C)cc3)C2=O)cn1,15.9,7.8,1.9,-9.8,0.6,
C=C1C(O)[C@@H]2O[C@]3(CC[C@H](/C=C/C(C)[C@@H]4CC(C)=CC5(O[C@H](C[C@@](C)(O)C(=O)O)CCC5O)O4)O3)CC[C@H]2O[C@@H]1C(O)CC(C)[C@H]1OC2(CCCCO2)CCC1C (stereo not given in full),7.5,16.1,nt,nt,-0.1,
COc1ccc(O)c2c(=O)c3c(OC)cc4c(c3oc12)C1C=COC1O4 (stereo not given),17.0,9.6,-1.0,53.1*,-2.0,
CCOC(=O)[C@]12Cc3cc(C)ccc3[C@H]1N(C)C(=O)c1cc(OC)ccc12,nt,nt,-14.7,6.2,nt,
CCOC(=O)[C@]12Cc3ccccc3[C@H]1N(CCC(=O)OC)C(=O)c1cc(OC)ccc12,nt,nt,-8.8,11.3,nt,
CCOC(=O)[C@]12Cc3cc(Cl)ccc3[C@H]1N(C(C)C)C(=O)c1ccccc12,nt,nt,0.1,19.0,nt,
CC(=O)O[C@H]1CC[C@@]2(C)C(=CC[C@@H]3[C@@H]2CC[C@]2(C)C(=O)CC[C@@H]32)C1,-2.2,4.8,-15.4,8.3,6.1,
CC[C@H]1c2ccccc2[C@@H]2CC[C@H]1N2c1ccccc1,nt,nt,nt,11.9,nt,
CCc1ccc(N2C(=O)NC(=O)/C(=C\C=C\c3ccco3)C2=O)cc1,-10.4,36.3,34.4,34.6,-1.8,
CN1C2CCC1/C(=C/c1ccccn1)C(=O)/C2=C\c1ccccn1,nt,48.5,37.8*,29.7,nt,
CCCCCN1C(=O)c2cc(OC)ccc2[C@@]2(C(=O)OCC)Cc3cc(Cl)ccc3[C@@H]12,nt,nt,18.5,43.7,nt,
O=C(CN1CCCCC1)c1cccc(Br)c1,-12.4,67.9*,27.6,1.8,-6.2,
CC(=O)O/C(=C1\CC2C3CC=C4CC(OC(C)=O)CCC4(C)C3CCC2(C)C1=O)C(F)(F)F (stereo not given),nt,82.6*,62.2*,6.1,nt,
COC(=O)C[C@]1(C(=O)OC)CN(C#N)N(c2ccc(Cl)cc2)C12c1ccccc1-c1ccccc12,13.1,18.6,22.1,24.0,3.8,
CCOc1cc2[nH]c(=S)n(CCCC(=O)N3CCC4(CC3)OCCO4)c(=O)c2cc1OCC,2.2,-9.2,-1.4,0.5,34.8*,APJ ag conf=22.3
O=c1[nH]c2ccccc2n1C1CCN(Cc2ccc(-c3[nH]c4cc5ncnc5cc4nc3-c3ccccc3)cc2)CC1,nt,nt,0.5,-13.3,nt,
O=C1NC(=O)N(c2ccccc2)C(=O)/C1=C\C=C\c1ccccc1,-0.4,33.2,52.7*,15.8,5.5,
Cc1ccc(N2C(=O)NC(=O)/C(=C/C=C/c3ccco3)C2=O)cc1,-38.2,53.2*,36.5,45.1*,3.0,
C=C1C(=O)OC2CCN3CC=C(COC(=O)C(C)(O)C4(CO4)C1C)C23 (stereo not given),nt,nt,-6.7,-6.5,nt,
Cc1ccccc1-n1c(/C=C/c2ccccn2)nc2ccccc2c1=O,-13.2,13.0,7.7,4.8,-3.5,
Cc1ccc(N2C(=O)NC(=O)/C(=C/c3cnn(-c4ccc(C)cc4)c3)C2=O)cc1,11.9,49.4,43.2*,42.8,0.2,
CCOC(=O)[C@]12Cc3cc(Cl)ccc3[C@H]1N(C1CCCCC1)C(=O)c1ccccc12,nt,nt,21.0,75.9*,nt,
CCCCn1c(NC(=O)c2ccc(Br)o2)c(C(=O)OCC)c2nc3ccccc3nc21,62.8*,42.8,22.9,16.0,-10.9,
COC(=O)[C@@H]1[C@@H](C(=O)OC)C2(c3ccccc3-c3ccccc32)N(c2ccc(Cl)cc2)N1C#N,18.1,28.6,22.4,44.7*,6.3,
CCOc1ccc(N2C(=O)/C(=C/c3ccco3)C(=O)NC2=S)cc1,10.0,78.6*,58.0*,-6.8,-0.2,
N#CC1c2ccccc2-n2nncc2CN1Cc1cc(Cl)cc(Cl)c1 (stereo not given),nt,41.0,26.4,43.4*,nt,
